Values joined by “and” are separate entries in the source; they are usually repeats but may differ in a detail not shown here. Identical values can stand only once.

The subject of experiment [1] is Nucleic Acid. The experiment can be described thus: DNA binding property using 100(uM) of calf thymus DNA (CTDNA) and at 100(uM) was determined. The class given is nucleic-acid assay. The following applies: Bos taurus.
Experiment [2] in a line: Percent cell kill against BMG-1 (Human brain malignant glioma cell line with a DNA index of 0.96; wild type TP 53) at 1 hour incubation at 100 (uM).
Experiment [3] can be described thus: Percent cell kill against BMG-1 (Human brain malignant glioma cell line with a DNA index of 0.96; wild type TP 53) at 1 hour incubation at 10 (uM).
The nature of experiment [4]: In Vitro Cytotoxicity against BMG-1 (Human brain malignant glioma cell line with a DNA index of 0.96; wild type TP 53) using Macrocolony assay (clonogenicity) at 100 uM at 72 hours. It is filed as functional. The following applies: read-out: Survival.
A short description of experiment [5]: (§1) In Vitro Cytotoxicity against BMG-1 (Human glioma cell line with a DNA index of 0.96; wild type TP 53) using Irradiation procedures followed by Macrocolony assay at 10 Gy and 10 (uM). The class given is functional. The essentials:
(§2)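 Exponential BMG-1 (24 h after plating) given 10 μM drug 1 h before irradiation. Co-60 gamma rays at room temperature in growth medium, 0.5–1.2 Gy/min, at 2, 5 or 10 Gy. Cells plated for macrocolony assay, 8–10 days at 37 °C in 5% CO2; crystal violet-stained colonies >50 cells counted; survival as percent of irradiated control at each dose.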

In experiment [6] the test system is Nucleic Acid. Kind of experiment: DNA binding property using 100(uM) of calf thymus DNA (CTDNA) and at 10(uM) was determined. The settings on record: Bos taurus. It is filed as nucleic-acid assay. An outline of the steps:
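Calf thymus DNA (100 μM) with ligand at drug/DNA ratio r = 0.1 (10 μM drug) in 2 mM sodium cacodylate buffer, equilibrated 25 min. Thermal melting by absorbance at 260 nm, heated 25 to 100 °C at 0.5 °C/min; Tm taken as the midpoint of normalized curves, ΔTm relative to DNA alone. UV absorption (200–500 nm) and fluorescence emission spectra also recorded.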

Experiment [7] is described as follows: In Vitro Cytotoxicity against BMG-1 (Human glioma cell line with a DNA index of 0.96; wild type TP 53) using Irradiation procedures followed by Macrocolony assay at 5Gy and 10 (uM). It is filed as functional. The essentials:
as §2

A short description of experiment [8]: In Vitro Cytotoxicity against BMG-1 (Human glioma cell line with a DNA index of 0.96; wild type TP 53) using Irradiation procedures followed by Macrocolony assay at 2 Gy and 10 (uM). It is filed as functional. An outline of the steps: as §2
A short description of experiment [9]: In Vitro Cytotoxicity against BMG-1 (Human brain malignant glioma cell line with a DNA index of 0.96; wild type TP 53) using MTT assay at 100 uM at 24 hours.
Experiment [10] is described as follows: In Vitro Cytotoxicity against BMG-1 (Human brain malignant glioma cell line with a DNA index of 0.96; wild type TP 53) using MTT assay at 10 uM at 72 hours. It is filed as functional. An outline of the steps: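 Then MTT at 0.5 mg/mL final for 2 h at 37 °C; formazan dissolved in DMSO; absorbance read at 570 nm against 630 nm reference; results as percent survival.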

The nature of experiment [11]: In Vitro Cytotoxicity against BMG-1 (Human brain malignant glioma cell line with a DNA index of 0.96; wild type TP 53) using Macrocolony assay at 10 uM […]. It is filed as functional. An outline of the steps:
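BMG-1 glioma cells in DMEM with 5% fetal calf serum at 37 °C, exponential phase, 24 h after plating. Drug (0.1, 1, 10 or 100 μM) given for 1 h, then washed off. 200–1200 cells plated and grown 8–10 days at 37 °C in 5% CO2. Colonies fixed in methanol and stained with crystal violet; colonies over 50 cells counted and expressed as percent of control.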

The species named for experiment [12] is Homo sapiens. Kind of experiment: In Vitro Cytotoxicity against BMG-1 (Human glioma cell line with a DNA index of 0.96; wild type TP 53) using MTT assay at 100 uM at 72 hours; No effect on the proliferation kinetics of BMG-1 cells. The class given is functional, cell-based.
A short description of experiment [13]: In Vitro Cytotoxicity against BMG-1 (Human glioma cell line with a DNA index of 0.96; wild type TP 53) using Macrocolony assay (clonogenicity) at 100 uM at 72 hours. The following applies: read-out: Survival. The class given is functional.
Experiment [14] can be described thus: as §1. It is filed as functional. The essentials: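 Exponentially growing BMG-1 cells, 24 h after plating, given 10 μM ligand 1 h before irradiation. Co-60 gamma irradiation (2, 5 or 10 Gy) at room temperature in growth medium at 0.5–1.2 Gy/min. Cells then plated and colonies of more than 50 cells counted after 8–10 days. Survival expressed as percent of cells irradiated at the same dose without ligand.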
This is another data set of the same source.

The nature of experiment [15]: In Vitro Cytotoxicity against BMG-1 (Human glioma cell line with a DNA index of 0.96; wild type TP 53) using Irradiation procedures followed by Macrocolony assay at 5Gy and 10 (uM) at 24 hr. It is filed as functional. The settings on record: in the assay text read “growth kinetics” for “Macrocolony assay”.

Turning to `CCOc1ccc(-c2nc3cc(-c4nc5cc(N6CCN(C)CC6)ccc5[nH]4)ccc3[nH]2)cc1`, the figures for the Lambda-em in experiment [1] and in [6] were 484 nm and 500 nm, respectively. Also, the Lambda-ex turned out to be 354 nm in experiment [1] and 340 nm in [6]. Also, the Tm in experiment [1] came out at 76 °C. In [1], the ΔTm stood at 6 °C. Further, the Cell kill % in experiment [2] came to 90%; in experiment [3], 55%. Moreover, the viability at 100 µM in experiment [4] was found to be 10%. Moreover, the Survival in experiment [5] is given as 15%; in experiment [7], 15%; in experiment [8], 10%. The same compound displayed a Lysis in experiment [9] of 77%. Besides, the Killed in experiment [10] came to 35%.
Regarding `COc1ccc(-c2nc3cc(-c4nc5cc(N6CCN(C)CC6)ccc5[nH]4)ccc3[nH]2)cc1OC`, in experiment [1], the Lambda-em amounted to 484 nm, the Lambda-ex worked out at 354 nm, the Tm was 76.4 °C and the ΔTm came to 6.4 °C. This compound also came in with a Cell kill % in [2] of 27%. In experiment [11], the Protection was found to be 82%. In addition, the NA entry in [12] was “No effect on the proliferation kinetics of BMG-1 cells”. The viability at 100 µM in [13] turned out to be 73%. Besides, in experiment [14], the Protection was 100%. The Protection in [15] amounted to 84%. Further, in [6], the Lambda-em amounted to 500 nm and the Lambda-ex came out at 340 nm.
Take `COc1cc(-c2nc3cc(-c4nc5cc(-c6nc7cc(N8CCN(C)CC8)ccc7[nH]6)ccc5[nH]4)ccc3[nH]2)ccc1O`: the Lambda-em in [1] was 418 nm and 441 nm; in [6], 500 nm. Moreover, the Lambda-ex was 356 nm and 391 nm in [1]; 350 nm in experiment [6]. Further, the Tm in [1] was 78 °C. For the same compound, the shift in melting temperature (ΔTm) in experiment [1] turned out to be 8 °C. For the same compound, the Protection in experiment [11] stood at 37%; in experiment [15], 100%. The NA entry in experiment [12] is “No effect on the proliferation kinetics of BMG-1 cells”. Further, the viability at 100 µM in [4] was determined as 92%. The Survival in [5] stood at 100%; in [7] it was 37%; in experiment [8], 24%.

(Values after ChEMBL document CHEMBL1144899, “Influence of phenyl ring disubstitution on bisbenzimidazole and terbenzimidazole cytotoxicity: synthesis and biological evaluation as radioprotectors” (2003).)
